Assay results pooled from the literature.
Compare with care: the assays were run in different laboratories.
MET: Hepatocyte growth factor receptor (MET, Homo sapiens, UniProt P08581)
MET Y1235D: Hepatocyte growth factor receptor (MET, Homo sapiens, UniProt P08581, Y1235D)

`Cc1ccc(NC(=O)c2ccnc(C(F)(F)F)c2)cc1-c1cc(OCCO)nc(N2CCOCC2)c1` has a remaining binding of 100% (MET; binding; 1 µM).
For `CC#CC(=O)N1CCC[C@H]1c1nc(-c2ccc(C(=O)Nc3ccccn3)cc2)c2c(N)nccn12`, the inhibition was 17% (MET; enzyme activity, inhibitor; 1 µM).
For `COc1ccc2[nH]c3c4[nH]c5ccc(OC)cc5c4c4c(c3c2c1)C(=O)NC4=O`, the remaining binding was 88% (Hepatocyte growth factor receptor (MET, Homo sapiens, UniProt P08581, M1250T); binding; 1 µM).
`C=CC(=O)N1CCC([C@@H]2CCNc3c(C(N)=O)c(-c4ccc(Oc5ccccc5)cc4)nn32)CC1` has an inhibition of 7% (MET; cell-free assay; 1 µM).
`C1=C/COCc2cc(ccc2OCCN2CCCC2)Nc2nccc(n2)-c2cccc(c2)COC/1` has a remaining binding of 100% (MET Y1235D; binding; 0.1 µM).
With `CCCCC(=O)Nc1ccc(-c2ccc3ncn(CCC)c(=O)c3c2)cn1` the remaining binding was 96% (MET; binding, competition with immobilised ligand; 0.5 µM).
The activity vs control of `CC(C)S(=O)(=O)c1ccc2nccc(Nc3ccc4sc(C5CCCC5)nc4c3)c2c1` is reported as 119% (MET; enzyme activity, inhibitor; 1 µM).
For `N#Cc1ccc(NC(=O)Nc2ccccc2)cc1`, the remaining binding was 100% (MET; cell-free assay, competition with immobilised ligand; 25 µM).
The inhibition of `O=C1C=C(Nc2ccc(OCc3cn(Cc4ccccc4)nn3)cc2)C(=O)c2ccccc21` is reported as 18% (MET; enzyme activity, inhibitor, radiometric; 10 µM).
`CN1CCN(C(=O)c2ccc(NC(=O)Nc3ccc(N(C)c4ccnc(Nc5ccc(CS(C)(=O)=O)cc5)n4)cc3)cc2)CC1` gave a remaining binding of 4.4% (MET Y1235D; binding; 1 µM).
The remaining signal of `C#Cc1cnc(Nc2ccnc(CO)c2)nc1Nc1ccccc1S(C)(=O)=NC#N` (centres unmarked) is reported as 83% (MET; cell-free assay; 1 µM).
`C[C@H]1CC[C@H](n2c3cnccc3c3cnc(Nc4ccc5c(n4)CCN(C(=O)CO)C5)nc32)CC1` gave a remaining signal of 100% (MET Y1235D; cell-free assay; 1 µM).
`COc1ccc2oc(-c3ccc4nc(N)oc4c3)c/c(=N\c3ccccc3NC(=O)CCN)c2c1` has a remaining binding of 106% (MET; binding; 1 µM).
`Cc1cc(O)c(-c2ccc([C@@H](C)CN(C)C)cc2)c2c1[nH]c(=O)c1sccc12` gave an inhibition of -0.782% (MET; cell-free assay, inhibitor; 0.1 µM).
